# Measured values as given in ChEMBL document CHEMBL1137816, “New polyhydroxylated pyrrolidine, piperidine, and pyrrolizidine alkaloids from Scilla sibirica” (J Nat Prod, 2002).
# Active and inactive are the calls of the source. The rule behind the calls is not given here.
# Biological target: T1, Tissue alpha-L-fucosidase (Bos taurus) (UniProt Q2KIM0)
# T1 sequence (whole entry): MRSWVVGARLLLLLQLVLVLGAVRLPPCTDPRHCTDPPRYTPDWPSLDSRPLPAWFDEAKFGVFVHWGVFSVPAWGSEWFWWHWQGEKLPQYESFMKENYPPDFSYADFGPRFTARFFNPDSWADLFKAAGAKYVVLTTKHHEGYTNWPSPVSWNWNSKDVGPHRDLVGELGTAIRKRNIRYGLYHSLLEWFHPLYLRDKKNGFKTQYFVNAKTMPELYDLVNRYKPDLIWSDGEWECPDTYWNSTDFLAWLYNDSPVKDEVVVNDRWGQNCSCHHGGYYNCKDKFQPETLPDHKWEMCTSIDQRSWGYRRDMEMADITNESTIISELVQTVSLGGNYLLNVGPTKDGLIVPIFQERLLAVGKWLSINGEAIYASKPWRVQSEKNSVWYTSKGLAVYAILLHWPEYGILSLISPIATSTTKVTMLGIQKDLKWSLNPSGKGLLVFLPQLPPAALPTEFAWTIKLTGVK
# Assay: Inhibition of bovine epididymis alpha-L-fucosidase assessed as p-nitrophenol release at 1000 uM after 30 mins by spectrophotometry
# Method in brief: (§1)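 p-Nitrophenyl glycoside substrates: Penicillium decumbens α-L-rhamnosidase at pH 4.5, bovine epididymis α-L-fucosidase at pH 5.5, bovine liver β-galactosidase at pH 6.8. β-Mannosidase came from rat epididymal fluid purified from epididymis, with p-nitrophenyl-β-D-mannoside at pH 5.2. Enzyme, substrate and inhibitor were incubated 30 min at 37 °C. The reaction was stopped with 400 mM Na2CO3, and p-nitrophenol was read at 400 nm.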
row,Structure (SMILES),Activity
1,C[C@@H]1CC[C@@H]2[C@@H](O)[C@@H](O)[C@@H](CO)N12 (relative stereo) [HYACINTHACINE A5],inactive
2,C[C@@H]1C[C@H](O)[C@@H]2[C@H](O)[C@H](O)[C@@H](CO)N21 (relative stereo) [HYACINTHACINE B5],inactive

# Biological target: T2, Beta-galactosidase (Bos taurus) (UniProt Q58D55)
# T2 sequence (whole entry): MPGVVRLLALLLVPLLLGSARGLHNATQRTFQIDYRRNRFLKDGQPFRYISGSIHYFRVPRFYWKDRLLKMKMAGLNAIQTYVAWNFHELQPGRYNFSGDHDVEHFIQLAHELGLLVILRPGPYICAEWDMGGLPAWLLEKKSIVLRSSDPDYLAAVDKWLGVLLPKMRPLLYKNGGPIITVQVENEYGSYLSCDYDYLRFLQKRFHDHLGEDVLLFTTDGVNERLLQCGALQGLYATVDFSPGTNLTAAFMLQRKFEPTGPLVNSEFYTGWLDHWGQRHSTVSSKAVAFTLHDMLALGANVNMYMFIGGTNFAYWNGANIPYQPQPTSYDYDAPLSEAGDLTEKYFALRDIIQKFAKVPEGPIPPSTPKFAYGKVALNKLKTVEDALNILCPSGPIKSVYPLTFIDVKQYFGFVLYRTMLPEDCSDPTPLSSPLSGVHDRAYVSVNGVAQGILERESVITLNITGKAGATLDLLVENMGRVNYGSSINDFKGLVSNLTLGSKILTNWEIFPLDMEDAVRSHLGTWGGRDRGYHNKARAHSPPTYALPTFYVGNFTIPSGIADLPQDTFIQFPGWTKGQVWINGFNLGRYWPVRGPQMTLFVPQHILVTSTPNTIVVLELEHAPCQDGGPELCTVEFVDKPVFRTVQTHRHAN
# Assay: Inhibition of bovine liver beta-galactosidase assessed as p-nitrophenol release at 1000 uM after 30 mins by spectrophotometry
# Method in brief: as §1
Structure (SMILES),inhibition [%],Activity
OCC[C@H]1N[C@@H](CO)[C@H](O)[C@H]1O,< 50,
C[C@@H]1CC[C@@H]2[C@@H](O)[C@@H](O)[C@@H](CO)N12 (relative stereo) [HYACINTHACINE A5],,inactive
C[C@@H]1C[C@H](O)[C@@H]2[C@H](O)[C@H](O)[C@@H](CO)N21 (relative stereo) [HYACINTHACINE B5],,inactive

# Biological target: Lysosomal alpha-glucosidase (Rattus norvegicus) (UniProt Q6P7A9)
# Assay: Inhibition of rat intestinal maltase assessed as D-glucose release at 1000 uM after 30 mins by Glucose B-test
# Method in brief: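 Brush border membranes from rat small intestine served as the enzyme source, with maltose substrate at pH 5.8. Incubation with inhibitor was 30 min at 37 °C. Released D-glucose was measured colorimetrically by Glucose B-test.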
# Sequence of Lysosomal alpha-glucosidase (Rattus norvegicus) (Q6P7A9 whole entry): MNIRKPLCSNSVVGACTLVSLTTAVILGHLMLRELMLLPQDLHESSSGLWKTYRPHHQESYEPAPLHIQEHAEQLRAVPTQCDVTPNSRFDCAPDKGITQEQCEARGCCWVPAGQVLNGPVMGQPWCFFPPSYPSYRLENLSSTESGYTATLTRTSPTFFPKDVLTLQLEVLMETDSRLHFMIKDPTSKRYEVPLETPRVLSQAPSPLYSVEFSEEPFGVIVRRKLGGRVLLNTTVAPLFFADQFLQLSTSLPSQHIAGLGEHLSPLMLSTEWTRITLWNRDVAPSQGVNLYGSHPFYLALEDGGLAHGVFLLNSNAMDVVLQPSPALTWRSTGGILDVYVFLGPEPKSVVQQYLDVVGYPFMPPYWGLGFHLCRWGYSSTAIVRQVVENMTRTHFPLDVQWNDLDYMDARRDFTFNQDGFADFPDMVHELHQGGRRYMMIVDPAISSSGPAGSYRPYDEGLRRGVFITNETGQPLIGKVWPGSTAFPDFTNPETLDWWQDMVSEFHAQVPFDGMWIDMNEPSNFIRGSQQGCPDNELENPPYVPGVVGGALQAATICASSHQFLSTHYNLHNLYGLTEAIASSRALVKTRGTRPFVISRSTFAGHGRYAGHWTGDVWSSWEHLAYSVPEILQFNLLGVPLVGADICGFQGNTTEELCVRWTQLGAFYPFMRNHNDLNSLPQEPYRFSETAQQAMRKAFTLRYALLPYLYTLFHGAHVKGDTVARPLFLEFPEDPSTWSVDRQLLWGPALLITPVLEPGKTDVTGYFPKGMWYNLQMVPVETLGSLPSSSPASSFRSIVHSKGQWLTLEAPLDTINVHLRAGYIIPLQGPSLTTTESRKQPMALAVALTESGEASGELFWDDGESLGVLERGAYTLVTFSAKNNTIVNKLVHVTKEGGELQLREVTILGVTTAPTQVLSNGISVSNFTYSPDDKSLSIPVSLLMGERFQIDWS
inhibition [%],Structure (SMILES),Activity
< 50,OCC[C@H]1N[C@H](CO)[C@@H](O)[C@@H]1O[C@@H]1O[C@H](CO)[C@@H](O)[C@H](O)[C@@H]1O,
,C[C@@H]1CC[C@@H]2[C@@H](O)[C@@H](O)[C@@H](CO)N12 (relative stereo) [HYACINTHACINE A5],inactive
,C[C@@H]1C[C@H](O)[C@@H]2[C@H](O)[C@H](O)[C@@H](CO)N21 (relative stereo) [HYACINTHACINE B5],inactive

# Biological target: not listed separately
# Assay: Inhibition of rat intestinal amyloglucosidase
row,Structure (SMILES),IC50 [µM]
1,C[C@@H]1CC[C@@H]2[C@@H](O)[C@@H](O)[C@@H](CO)N12 (relative stereo) [HYACINTHACINE A5],110
2,C[C@@H]1C[C@H](O)[C@@H]2[C@H](O)[C@H](O)[C@@H](CO)N21 (relative stereo) [HYACINTHACINE B5],110

# Biological target: T3, Beta-mannosidase (Rattus norvegicus, UniProt Q4FZV0)
# T3 sequence (Q4FZV0 whole entry): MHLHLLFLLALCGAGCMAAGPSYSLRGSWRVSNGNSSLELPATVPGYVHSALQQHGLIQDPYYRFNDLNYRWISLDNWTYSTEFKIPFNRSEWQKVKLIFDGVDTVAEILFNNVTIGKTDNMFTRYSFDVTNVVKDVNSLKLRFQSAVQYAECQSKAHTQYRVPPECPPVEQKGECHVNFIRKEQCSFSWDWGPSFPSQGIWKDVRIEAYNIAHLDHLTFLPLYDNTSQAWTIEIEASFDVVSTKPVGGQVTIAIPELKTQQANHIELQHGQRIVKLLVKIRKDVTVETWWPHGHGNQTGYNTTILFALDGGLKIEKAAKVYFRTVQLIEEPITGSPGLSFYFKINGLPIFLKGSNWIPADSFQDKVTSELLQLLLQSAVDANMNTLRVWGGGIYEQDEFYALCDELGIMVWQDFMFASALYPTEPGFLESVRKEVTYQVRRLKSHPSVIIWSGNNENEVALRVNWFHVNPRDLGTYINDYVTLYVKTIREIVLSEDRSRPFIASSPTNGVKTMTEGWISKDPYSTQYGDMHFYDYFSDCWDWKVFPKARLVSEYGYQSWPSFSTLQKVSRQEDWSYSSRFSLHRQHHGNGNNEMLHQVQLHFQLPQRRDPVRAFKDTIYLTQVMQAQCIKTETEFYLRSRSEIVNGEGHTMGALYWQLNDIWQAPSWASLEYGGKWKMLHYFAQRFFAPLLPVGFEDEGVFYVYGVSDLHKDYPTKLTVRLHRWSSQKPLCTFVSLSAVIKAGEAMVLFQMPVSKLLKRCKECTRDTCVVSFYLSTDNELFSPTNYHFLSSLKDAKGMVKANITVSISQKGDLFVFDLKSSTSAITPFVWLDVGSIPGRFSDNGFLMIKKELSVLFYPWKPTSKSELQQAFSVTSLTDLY
# Assay: Inhibition of rat epididymis beta-mannosidase assessed as p-nitrophenol release after 30 mins by spectrophotometry
# Method in brief: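 Source was rat epididymal fluid purified from epididymis. Assayed at pH 5.2 with p-nitrophenyl-β-D-mannoside, incubated with inhibitor 30 min at 37 °C. Stopped with 400 mM Na2CO3; p-nitrophenol read at 400 nm.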
row,IC50 [µM],Structure (SMILES)
1,160,OCC[C@H]1N[C@H](CO)[C@@H](O)[C@@H]1O[C@@H]1O[C@H](CO)[C@@H](O)[C@H](O)[C@@H]1O

# Biological target: Oligo-1,6-glucosidase IMA1 (Saccharomyces cerevisiae S288c) (UniProt P53051)
# Assay: Inhibition of yeast alpha-glucosidase assessed as D-glucose release at 1000 uM after 30 mins by Glucose B-test
# Sequence of Oligo-1,6-glucosidase IMA1 (Saccharomyces cerevisiae S288c) (P53051 whole entry): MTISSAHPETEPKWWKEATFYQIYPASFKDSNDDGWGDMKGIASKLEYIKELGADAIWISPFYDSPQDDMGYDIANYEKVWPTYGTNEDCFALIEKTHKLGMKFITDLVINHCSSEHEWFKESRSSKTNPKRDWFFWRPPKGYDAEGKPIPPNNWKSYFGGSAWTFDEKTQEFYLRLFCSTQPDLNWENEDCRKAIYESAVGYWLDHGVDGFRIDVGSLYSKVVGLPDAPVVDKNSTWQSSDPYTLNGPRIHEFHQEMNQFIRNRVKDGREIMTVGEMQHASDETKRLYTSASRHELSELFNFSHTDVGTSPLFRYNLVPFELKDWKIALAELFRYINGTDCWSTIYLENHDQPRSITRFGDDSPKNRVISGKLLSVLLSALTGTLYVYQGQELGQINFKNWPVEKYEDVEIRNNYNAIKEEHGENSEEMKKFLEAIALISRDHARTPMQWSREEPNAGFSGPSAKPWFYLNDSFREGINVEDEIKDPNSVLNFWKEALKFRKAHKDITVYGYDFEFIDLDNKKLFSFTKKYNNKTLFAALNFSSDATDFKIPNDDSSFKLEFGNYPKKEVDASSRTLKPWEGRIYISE
row,Structure (SMILES),Activity
1,C[C@@H]1CC[C@@H]2[C@@H](O)[C@@H](O)[C@@H](CO)N12 (relative stereo) [HYACINTHACINE A5],inactive
2,C[C@@H]1C[C@H](O)[C@@H]2[C@H](O)[C@H](O)[C@@H](CO)N21 (relative stereo) [HYACINTHACINE B5],inactive

# Biological target: Lysosomal alpha-glucosidase (Rattus norvegicus) (UniProt Q6P7A9)
# Assay: Inhibition of rat liver lysosome alpha-glucosidase assessed as D-glucose release at 1000 uM after 30 mins by Glucose B-test
row,Structure (SMILES),Activity
1,C[C@@H]1CC[C@@H]2[C@@H](O)[C@@H](O)[C@@H](CO)N12 (relative stereo) [HYACINTHACINE A5],inactive
2,C[C@@H]1C[C@H](O)[C@@H]2[C@H](O)[C@H](O)[C@@H](CO)N21 (relative stereo) [HYACINTHACINE B5],inactive

# Biological target: T4, Tissue alpha-L-fucosidase (Bos taurus, UniProt Q2KIM0)
# T4 sequence (Q2KIM0 whole entry): T1 sequence (whole entry)
# Assay: Inhibition of bovine epididymis alpha-L-fucosidase assessed as p-nitrophenol release after 30 mins by spectrophotometry
# Method in brief: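 Enzyme from bovine epididymis, run at pH 5.5 with the appropriate p-nitrophenyl glycoside substrate. Enzyme, substrate and inhibitor incubated together 30 min at 37 °C. Reaction stopped by adding 400 mM Na2CO3; p-nitrophenol measured spectrometrically at 400 nm.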
row,Structure (SMILES),IC50 [µM]
1,OCC[C@H]1N[C@@H](CO)[C@H](O)[C@H]1O,840
2,OCC[C@H]1N[C@H](CO)[C@@H](O)[C@@H]1O[C@@H]1O[C@H](CO)[C@@H](O)[C@H](O)[C@@H]1O,78

# Test system: Oryza sativa
# Assay: Inhibition of rice alpha-glucosidase assessed as D-glucose release at 1000 uM after 10 mins by Glucose B-test
# Method in brief: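 Rice α-glucosidase was assayed with maltose as substrate at the enzyme's optimum pH. Incubation with inhibitor was 10 min at 37 °C. Released D-glucose was determined colorimetrically by Glucose B-test.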
Structure (SMILES),inhibition [%],Activity
OCC[C@H]1N[C@@H](CO)[C@H](O)[C@H]1O,< 50,
OCC[C@H]1N[C@H](CO)[C@@H](O)[C@@H]1O[C@@H]1O[C@H](CO)[C@@H](O)[C@H](O)[C@@H]1O,< 50,
C[C@@H]1CC[C@@H]2[C@@H](O)[C@@H](O)[C@@H](CO)N12 (relative stereo) [HYACINTHACINE A5],,inactive
C[C@@H]1C[C@H](O)[C@@H]2[C@H](O)[C@H](O)[C@@H](CO)N21 (relative stereo) [HYACINTHACINE B5],,inactive

# Biological target: T5, Beta-mannosidase (Rattus norvegicus) (UniProt Q4FZV0)
# T5 sequence (whole entry): T3 sequence (Q4FZV0 whole entry)
# Assay: Inhibition of rat epididymis beta-mannosidase assessed as p-nitrophenol release at 1000 uM after 30 mins by spectrophotometry
# Method in brief: as §1
row,Structure (SMILES),inhibition [%]
1,OCC[C@H]1N[C@@H](CO)[C@H](O)[C@H]1O,< 50

# Biological target: Lysosomal alpha-glucosidase (Rattus norvegicus) (UniProt Q6P7A9)
# Assay: Inhibition of rat liver lysosome alpha-glucosidase assessed as p-nitrophenol release at 1000 uM after 30 mins measured spectrometrically at 400 nm
row,inhibition [%],Structure (SMILES)
1,< 50,OCC[C@H]1N[C@H](CO)[C@@H](O)[C@@H]1O[C@@H]1O[C@H](CO)[C@@H](O)[C@H](O)[C@@H]1O

# Biological target: Oligo-1,6-glucosidase IMA1 (Saccharomyces cerevisiae S288c) (UniProt P53051)
# Assay: Inhibition of yeast alpha-glucosidase assessed as p-nitrophenol release at 1000 uM after 30 mins measured spectrometrically at 400 nm
row,Structure (SMILES),inhibition [%]
1,OCC[C@H]1N[C@@H](CO)[C@H](O)[C@H]1O,< 50
2,OCC[C@H]1N[C@H](CO)[C@@H](O)[C@@H]1O[C@@H]1O[C@H](CO)[C@@H](O)[C@H](O)[C@@H]1O,< 50

# Test system: Penicillium decumbens
# Assay: Inhibition of Penicillium decumbens alpha-L-rhamnosidase assessed as p-nitrophenol release at 1000 uM by spectrophotometry
# Method in brief: as §1
Structure (SMILES),inhibition [%],Activity
OCC[C@H]1N[C@@H](CO)[C@H](O)[C@H]1O,< 50,
C[C@@H]1CC[C@@H]2[C@@H](O)[C@@H](O)[C@@H](CO)N12 (relative stereo) [HYACINTHACINE A5],,inactive
C[C@@H]1C[C@H](O)[C@@H]2[C@H](O)[C@H](O)[C@@H](CO)N21 (relative stereo) [HYACINTHACINE B5],,inactive
